Experiment: organ radiation dose estimates, OLINDA 1.1, ICRP-60
Assay type: in vivo, human
Outline: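 Whole-body PET-MR ran as nine scans to 214 min. Organ VOIs were drawn in AMIDE, giving decay-corrected %IA per VOI; remainder = whole body minus measured organs. TIACs came from the exponential model (EXM) in OLINDA 1.1. Per-participant organ doses used 70 kg adult male or 55 kg female models in OLINDA 1.1. Effective dose (mSv) = organ absorbed doses × ICRP-60 tissue weighting factors.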

For `COC(=O)[C@@H](N)CC(=O)Nc1ccc2c(c1)Cc1cc([18F])ccc1-2` [[^18F]RP-115, methyl N^4-(7-[^18F]fluoro-9H-fluoren-2-yl)asparaginate], the “Effective dose (whole body)” value (F1 (189 MBq)) was 5.42 mSv, the “Estimated absorbed dose, Adrenals” value (F1 (189 MBq)) was 3.89 mGy and the “Estimated absorbed dose, Brain” value (F1 (189 MBq)) was 3.40 mGy. For the same compound, the “Estimated absorbed dose, Breasts” value (F1 (189 MBq)) was 1.79 mGy, the “Estimated absorbed dose, Gallbladder wall” value (F1 (189 MBq)) was 4.40 mGy and the “Estimated absorbed dose, Heart wall” value (F1 (189 MBq)) was 4.25 mGy. For the same compound, the “Estimated absorbed dose, Kidneys” value (F1 (189 MBq)) was 32.5 mGy, the “Estimated absorbed dose, Liver” value (F1 (189 MBq)) was 7.85 mGy and the “Estimated absorbed dose, Lower large intestine wall” value (F1 (189 MBq)) was 2.64 mGy. For the same compound, the “Estimated absorbed dose, Lungs” value (F1 (189 MBq)) was 12.3 mGy, the “Estimated absorbed dose, Muscle” value (F1 (189 MBq)) was 2.06 mGy and the “Estimated absorbed dose, Osteogenic cells” value (F1 (189 MBq)) was 2.94 mGy. For the same compound, the “Estimated absorbed dose, Ovaries” value (F1 (189 MBq)) was 2.83 mGy, the “Estimated absorbed dose, Pancreas” value (F1 (189 MBq)) was 6.10 mGy and the “Estimated absorbed dose, Red marrow” value (F1 (189 MBq)) was 2.15 mGy. For the same compound, the “Estimated absorbed dose, Remainder” value (F1 (189 MBq)) was 2.62 mGy, the “Estimated absorbed dose, Skin” value (F1 (189 MBq)) was 1.44 mGy and the “Estimated absorbed dose, Small intestine” value (F1 (189 MBq)) was 6.06 mGy. The “Estimated absorbed dose, Spleen” value (F1 (189 MBq)) was 8.87 mGy, the “Estimated absorbed dose, Stomach wall” value (F1 (189 MBq)) was 2.68 mGy and the “Estimated absorbed dose, Thymus” value (F1 (189 MBq)) was 7.08 mGy. For the same compound, the “Estimated absorbed dose, Thyroid” value (F1 (189 MBq)) was 1.88 mGy, the “Estimated absorbed dose, Upper, lower intestine wall” value (F1 (189 MBq)) was 3.09 mGy and the “Estimated absorbed dose, Urinary bladder wall” value (F1 (189 MBq)) was 18.8 mGy. The “Estimated absorbed dose, Uterus” value (F1 (189 MBq)) was 4.21 mGy, the “Effective dose (whole body)” value (F2, no voiding (355 MBq)) was 10.6 mSv and the “Estimated absorbed dose, Adrenals” value (F2, no voiding (355 MBq)) was 7.74 mGy. For the same compound, the “Estimated absorbed dose, Brain” value (F2, no voiding (355 MBq)) was 5.65 mGy, the “Estimated absorbed dose, Breasts” value (F2, no voiding (355 MBq)) was 2.93 mGy and the “Estimated absorbed dose, Gallbladder wall” value (F2, no voiding (355 MBq)) was 7.35 mGy. For the same compound, the “Estimated absorbed dose, Heart wall” value (F2, no voiding (355 MBq)) was 6.61 mGy, the “Estimated absorbed dose, Kidneys” value (F2, no voiding (355 MBq)) was 93.4 mGy and the “Estimated absorbed dose, Liver” value (F2, no voiding (355 MBq)) was 14.6 mGy. The “Estimated absorbed dose, Lower large intestine wall” value (F2, no voiding (355 MBq)) was 4.26 mGy, the “Estimated absorbed dose, Lungs” value (F2, no voiding (355 MBq)) was 25.5 mGy and the “Estimated absorbed dose, Muscle” value (F2, no voiding (355 MBq)) was 3.45 mGy. The “Estimated absorbed dose, Osteogenic cells” value (F2, no voiding (355 MBq)) was 4.69 mGy, the “Estimated absorbed dose, Ovaries” value (F2, no voiding (355 MBq)) was 5.22 mGy and the “Estimated absorbed dose, Pancreas” value (F2, no voiding (355 MBq)) was 7.78 mGy. The “Estimated absorbed dose, Red marrow” value (F2, no voiding (355 MBq)) was 3.77 mGy, the “Estimated absorbed dose, Remainder” value (F2, no voiding (355 MBq)) was 4.65 mGy and the “Estimated absorbed dose, Skin” value (F2, no voiding (355 MBq)) was 2.31 mGy. The “Estimated absorbed dose, Small intestine” value (F2, no voiding (355 MBq)) was 8.35 mGy, the “Estimated absorbed dose, Spleen” value (F2, no voiding (355 MBq)) was 5.86 mGy and the “Estimated absorbed dose, Stomach wall” value (F2, no voiding (355 MBq)) was 4.40 mGy. The “Estimated absorbed dose, Thymus” value (F2, no voiding (355 MBq)) was 7.57 mGy, the “Estimated absorbed dose, Thyroid” value (F2, no voiding (355 MBq)) was 17.0 mGy and the “Estimated absorbed dose, Upper, lower intestine wall” value (F2, no voiding (355 MBq)) was 5.04 mGy. The “Estimated absorbed dose, Urinary bladder wall” value (F2, no voiding (355 MBq)) was 32.9 mGy, the “Estimated absorbed dose, Uterus” value (F2, no voiding (355 MBq)) was 47.2 mGy and the “Effective dose (whole body)” value (F3 (117 MBq)) was 2.67 mSv. The “Estimated absorbed dose, Adrenals” value (F3 (117 MBq)) was 2.50 mGy, the “Estimated absorbed dose, Brain” value (F3 (117 MBq)) was 1.60 mGy and the “Estimated absorbed dose, Breasts” value (F3 (117 MBq)) was 1.13 mGy. The “Estimated absorbed dose, Gallbladder wall” value (F3 (117 MBq)) was 2.95 mGy, the “Estimated absorbed dose, Heart wall” value (F3 (117 MBq)) was 2.26 mGy and the “Estimated absorbed dose, Kidneys” value (F3 (117 MBq)) was 21.0 mGy. The “Estimated absorbed dose, Liver” value (F3 (117 MBq)) was 5.81 mGy, the “Estimated absorbed dose, Lower large intestine wall” value (F3 (117 MBq)) was 1.47 mGy and the “Estimated absorbed dose, Lungs” value (F3 (117 MBq)) was 5.47 mGy. For the same compound, the “Estimated absorbed dose, Muscle” value (F3 (117 MBq)) was 1.29 mGy, the “Estimated absorbed dose, Osteogenic cells” value (F3 (117 MBq)) was 1.94 mGy and the “Estimated absorbed dose, Ovaries” value (F3 (117 MBq)) was 1.63 mGy. For the same compound, the “Estimated absorbed dose, Pancreas” value (F3 (117 MBq)) was 2.85 mGy, the “Estimated absorbed dose, Red marrow” value (F3 (117 MBq)) was 1.36 mGy and the “Estimated absorbed dose, Remainder” value (F3 (117 MBq)) was 1.61 mGy. The “Estimated absorbed dose, Skin” value (F3 (117 MBq)) was 0.945 mGy, the “Estimated absorbed dose, Small intestine” value (F3 (117 MBq)) was 3.30 mGy and the “Estimated absorbed dose, Spleen” value (F3 (117 MBq)) was 3.02 mGy. For the same compound, the “Estimated absorbed dose, Stomach wall” value (F3 (117 MBq)) was 1.68 mGy, the “Estimated absorbed dose, Thymus” value (F3 (117 MBq)) was 2.23 mGy and the “Estimated absorbed dose, Thyroid” value (F3 (117 MBq)) was 2.03 mGy. The “Estimated absorbed dose, Upper, lower intestine wall” value (F3 (117 MBq)) was 1.91 mGy, the “Estimated absorbed dose, Urinary bladder wall” value (F3 (117 MBq)) was 1.57 mGy and the “Estimated absorbed dose, Uterus” value (F3 (117 MBq)) was 3.93 mGy. For the same compound, the “Effective dose (whole body)” value (F4 (167 MBq)) was 3.90 mSv, the “Estimated absorbed dose, Adrenals” value (F4 (167 MBq)) was 3.19 mGy and the “Estimated absorbed dose, Brain” value (F4 (167 MBq)) was 2.79 mGy. The “Estimated absorbed dose, Breasts” value (F4 (167 MBq)) was 1.47 mGy, the “Estimated absorbed dose, Gallbladder wall” value (F4 (167 MBq)) was 3.08 mGy and the “Estimated absorbed dose, Heart wall” value (F4 (167 MBq)) was 4.15 mGy. For the same compound, the “Estimated absorbed dose, Kidneys” value (F4 (167 MBq)) was 28.1 mGy, the “Estimated absorbed dose, Liver” value (F4 (167 MBq)) was 6.41 mGy and the “Estimated absorbed dose, Lower large intestine wall” value (F4 (167 MBq)) was 2.09 mGy. For the same compound, the “Estimated absorbed dose, Lungs” value (F4 (167 MBq)) was 9.27 mGy, the “Estimated absorbed dose, Muscle” value (F4 (167 MBq)) was 1.67 mGy and the “Estimated absorbed dose, Osteogenic cells” value (F4 (167 MBq)) was 2.46 mGy. For the same compound, the “Estimated absorbed dose, Ovaries” value (F4 (167 MBq)) was 2.39 mGy, the “Estimated absorbed dose, Pancreas” value (F4 (167 MBq)) was 3.95 mGy and the “Estimated absorbed dose, Red marrow” value (F4 (167 MBq)) was 1.79 mGy. For the same compound, the “Estimated absorbed dose, Remainder” value (F4 (167 MBq)) was 2.14 mGy, the “Estimated absorbed dose, Skin” value (F4 (167 MBq)) was 1.19 mGy and the “Estimated absorbed dose, Small intestine” value (F4 (167 MBq)) was 6.82 mGy. For the same compound, the “Estimated absorbed dose, Spleen” value (F4 (167 MBq)) was 3.11 mGy, the “Estimated absorbed dose, Stomach wall” value (F4 (167 MBq)) was 2.19 mGy and the “Estimated absorbed dose, Thymus” value (F4 (167 MBq)) was 4.01 mGy. The “Estimated absorbed dose, Thyroid” value (F4 (167 MBq)) was 2.31 mGy, the “Estimated absorbed dose, Upper, lower intestine wall” value (F4 (167 MBq)) was 2.83 mGy and the “Estimated absorbed dose, Urinary bladder wall” value (F4 (167 MBq)) was 4.93 mGy. The “Estimated absorbed dose, Uterus” value (F4 (167 MBq)) was 6.49 mGy, the “Effective dose (whole body)” value (Female n=4, mean±SD) was 0.0262±0.00361 mSv/MBq and the “Estimated dose, Adrenals” value (Female n=4, mean±SD) was 0.0207±0.00119 mGy/MBq. The “Estimated dose, Brain” value (Female n=4, mean±SD) was 0.0161±0.0018 mGy/MBq, the “Estimated dose, Breasts” value (Female n=4, mean±SD) was 0.00903±0.000633 mGy/MBq and the “Estimated dose, Gallbladder wall” value (Female n=4, mean±SD) was 0.0219±0.00297 mGy/MBq. The “Estimated dose, Heart wall” value (Female n=4, mean±SD) was 0.0213±0.00289 mGy/MBq, the “Estimated dose, Kidneys” value (Female n=4, mean±SD) was 0.196±0.0451 mGy/MBq and the “Estimated dose, Liver” value (Female n=4, mean±SD) was 0.0426±0.00491 mGy/MBq. The “Estimated dose, Lower, large intestine wall” value (Female n=4, mean±SD) was 0.0128±0.000858 mGy/MBq, the “Estimated dose, Lungs” value (Female n=4, mean±SD) was 0.0598±0.0109 mGy/MBq and the “Estimated dose, Muscle” value (Female n=4, mean±SD) was 0.0104±0.00065 mGy/MBq. For the same compound, the “Estimated dose, Osteogenic cells” value (Female n=4, mean±SD) was 0.0150±0.00144 mGy/MBq, the “Estimated dose, Ovaries” value (Female n=4, mean±SD) was 0.0145±0.000479 mGy/MBq and the “Estimated dose, Pancreas” value (Female n=4, mean±SD) was 0.0256±0.00462 mGy/MBq. The “Estimated dose, Red marrow” value (Female n=4, mean±SD) was 0.0111±0.000499 mGy/MBq, the “Estimated dose, Remainder” value (Female n=4, mean±SD) was 0.0134±0.000535 mGy/MBq and the “Estimated dose, Skin” value (Female n=4, mean±SD) was 0.00734±0.000677 mGy/MBq. For the same compound, the “Estimated dose, Small intestine” value (Female n=4, mean±SD) was 0.0312±0.00733 mGy/MBq, the “Estimated dose, Spleen” value (Female n=4, mean±SD) was 0.0270±0.0139 mGy/MBq and the “Estimated dose, Stomach wall” value (Female n=4, mean±SD) was 0.0135±0.000943 mGy/MBq. For the same compound, the “Estimated dose, Thymus” value (Female n=4, mean±SD) was 0.0255±0.00826 mGy/MBq and the “Estimated dose, Thyroid” value (Female n=4, mean±SD) was 0.0223±0.0174 mGy/MBq.

From article PMC13170702 (Nuclear medicine and biology, 2025)
